Series [1] deals with Human immunodeficiency virus type 1 reverse transcriptase (Human immunodeficiency virus 1), Q72547 [Y181I].
Series [2] concerns Human immunodeficiency virus 1. The series is described as follows: Antiviral activity against HIV 1 harboring reverse transcriptase K103N mutant infected in human MT4 cells assessed as inhibition of virus-induced cytopathic effect after 5 days by MTT assay. Type of series: functional, organism-based. The conditions noted are these: Human immunodeficiency virus 1, MT4, 120 h.

Series [3] relates to Human immunodeficiency virus 1. The series is described as follows: Antiviral activity against HIV 1 harboring reverse transcriptase Y181C mutant infected in human MT4 cells assessed as inhibition of virus-induced cytopathic effect after 5 days by MTT assay. It counts as functional, organism-based. The conditions noted are these: Human immunodeficiency virus 1, MT4, 120 h. An outline of the steps:
(§1)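 MT-4 cells (NIH AIDS Reagent Program) infected with the mutant HIV-1 strain in the presence of a range of drug concentrations. Mutant strains were from the MRC Centralised Facility for AIDS Reagents; IRLL98 carries K101Q, Y181C and G190A. Viable cells were counted by MTT colorimetry at day 5 post-infection. […] Values are means of at least two experiments.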

Series [4] relates to Human immunodeficiency virus 1. The series is described as follows: Antiviral activity against multidrug-resistant HIV 1 IRLL98 harboring reverse transcriptase K101Q/Y181C/G190a mutant infected in human MT4 cells assessed as virus-induced cytopathic effect after 5 days by MTT assay. Type of series: functional, organism-based. The conditions noted are these: Human immunodeficiency virus 1, IRLL98, MT4, 120 h. The method in brief:
as §1

Series [5] relates to Human immunodeficiency virus 1. The series is described as follows: Antiviral activity against wild type HIV 1 NL4-3 infected in human MT4 cells assessed as inhibition of virus-induced cytopathic effect after 5 days by MTT assay. Particulars: Human immunodeficiency virus 1, NL4-3, MT4, 120 h. Type of series: functional, organism-based.
Series [6] has as its system Human immunodeficiency virus type 1 reverse transcriptase (Human immunodeficiency virus 1), Q72547 [K103N].
The target in series [7] is Human immunodeficiency virus type 1 reverse transcriptase (Human immunodeficiency virus 1) (UniProt Q72547).
Series [8] in a line: Cytotoxicity against human MT4 cells assessed as cell viability by MTT assay. Type of series: cell-based. (In general: Tetrazolium assays rely on reduction of a dye to a coloured formazan, in cell work by metabolically active cells.)
Series [9] relates to Human immunodeficiency virus 1. The series is described as follows: Antiviral activity against HIV 1 harboring reverse transcriptase Y188L mutant infected in human MT4 cells assessed as inhibition of virus-induced cytopathic effect after 5 days by MTT assay. Type of series: functional, organism-based. The conditions noted are these: Human immunodeficiency virus 1, MT4, 120 h. On the technique in general: Protection from cytopathic effect is a common read-out in antiviral testing.

Series [10] concerns Human immunodeficiency virus 1. The series is described as follows: Ratio of ID50 for HIV 1 reverse transcriptase Y188L mutant to ID50 for wild type HIV 1 NL4-3 reverse transcriptase. An outline of the steps: (§2)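 Recombinant HIV-1 RT (wild type or K103N, L100I, Y181I or Y188L), purified to >95%, at 2-4 nM. RNA-dependent DNA polymerase assay with 0.5 μg poly(rA)/oligo(dT) 10:1 (0.3 μM 3'-OH ends) and 10 μM [3H]dTTP in 8% final DMSO. Initial velocities were taken from aliquots sampled every 2 min. […] The ratio is mutant ID50 over wild-type ID50. Means of at least three experiments.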

Series [11] deals with Human immunodeficiency virus type 1 reverse transcriptase (Human immunodeficiency virus 1), Q72547 [L100I].
For series [12], the system named is Human immunodeficiency virus 1. The series is described as follows: Resistance ratio of EC50 for HIV 1 harboring reverse transcriptase Y181C mutant infected in human MT4 cells to EC50 for wild type HIV 1 NL4-3 infected in human MT4 cells. It counts as functional. The method in brief:
(§3)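 Fold change is the EC50 against the mutant strain (K103N, Y181C, Y188L or IRLL98) divided by the EC50 against wild-type NL4-3. Both EC50s come from MT-4 cells infected in the presence of a range of drug concentrations, with MTT viability read at day 5. Values are means of at least two experiments.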

In series [13] the test system is Human immunodeficiency virus 1. The series is described as follows: Ratio of ID50 for HIV 1 reverse transcriptase K103N mutant to ID50 for wild type HIV 1 NL4-3 reverse transcriptase. An outline of the steps:
as §2

Series [14] has as its system Human immunodeficiency virus 1. The series is described as follows: Resistance ratio of EC50 for HIV 1 harboring reverse transcriptase K103N mutant infected in human MT4 cells to EC50 for wild type HIV 1 NL4-3 infected in human MT4 cells. Type of series: functional. The method in brief:
as §3

The subject of series [15] is Human immunodeficiency virus 1. The series is described as follows: Resistance ratio of EC50 for HIV 1 harboring reverse transcriptase Y188L mutant infected in human MT4 cells to EC50 for wild type HIV 1 NL4-3 infected in human MT4 cells. It counts as functional. The method in brief:
as §3

Series [16] deals with Human immunodeficiency virus 1. The series is described as follows: Ratio of ID50 for HIV 1 reverse transcriptase Y181I mutant to ID50 for wild type HIV 1 NL4-3 reverse transcriptase. An outline of the steps: as §2
Series [17] can be described thus: Selectivity index, ratio of CC50 for human MT4 cells to EC50 for HIV 1 NL4-3. Type of series: toxicity, cell-based. The conditions noted are these: read-out: Ratio CC50/EC50. An outline of the steps:
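CC50 from mock-infected MT-4 cells and EC50 against HIV-1 NL4-3 in infected MT-4 cells, both by day-5 MTT viability read-out; index computed as CC50/EC50(NL4-3); means of at least two experiments.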

Series [18] has as its system Human immunodeficiency virus 1. The series is described as follows: Ratio of ID50 for HIV 1 reverse transcriptase L100I mutant to ID50 for wild type HIV 1 NL4-3 reverse transcriptase. An outline of the steps:
as §2

Series [19] has as its system Human immunodeficiency virus 1. The series is described as follows: Resistance ratio of EC50 for multidrug-resistant HIV 1 IRLL98 harboring reverse transcriptase K101Q/Y181C/G190a mutant to EC50 for wild type HIV 1 NL4-3 infected in human MT4 cells. It counts as functional. An outline of the steps: as §3
Series [20] has as its system MT4. The series is described as follows: Ratio of MC1220 CC50 to compound CC50 for human MT4 cells. It counts as ADME, cell-based.
Series [21] in a line: Ratio of TMC120 CC50 to compound CC50 for human MT4 cells. It counts as ADME, cell-based.
Series [22] concerns Human immunodeficiency virus 1. The series is described as follows: Ratio of efavirenz EC50 to compound EC50 for wild type HIV 1 NL4-3 infected in human MT4 cells. Type of series: functional.
Series [23] deals with Human immunodeficiency virus type 1 reverse transcriptase (Human immunodeficiency virus 1), Q72547 [K103N]. The series is described as follows: Ratio of MC1220 ID50 to compound ID50 for HIV 1 reverse transcriptase K103N mutant.

Some results are limits rather than exact numbers.

For `Cc1cc(C)c(Nc2ccnc(Nc3ccc(C#N)cc3)n2)c(C)c1` [DAPIVIRINE], the ID50 in [1] is above 1000 nM; in series [6] it was 100 nM; in [7], 7 nM. Besides, the 50% effective concentration (EC50) – broadly, the concentration at which the effect is half-maximal – in series [2] amounted to 1.2 nM; in series [3] it was 1.2 nM; in [4], 0.3 nM; in series [5], 0.03 nM. The half-maximal cytotoxic concentration (CC50) (as a rule, the concentration that lowers cell viability or growth by half) in series [8] stood at 3040 nM.

For `O=C1Nc2ccc(Cl)cc2[C@@](C#CC2CC2)(C(F)(F)F)O1` [EFAVIRENZ], the half-maximal effective concentration (EC50) in [2] was 343 nM; in series [3], 10.1 nM; in [4], 634 nM; in series [5] it was 3.17 nM. Also, in series [8], the half-maximal cytotoxic concentration (CC50) stood at 3170 nM.

In the case of `Cc1c(Cl)nc(Nc2ccc(C#N)cc2)nc1C(C)c1c(F)cccc1F` (configuration not stated), the concentration for a half-maximal effect (EC50) stood at 60 nM in series [9]; 2.3 nM in series [2]; 44 nM in [3]; 7.8 nM in series [4]; 2.3 nM in series [5]. The ID50 in series [1] stood at 3400 nM; in series [11] it was 150 nM; in [6], 71 nM; in series [7], 8.8 nM. The Ratio in [10] was 2.6; in series [13], 8.1; in series [16] it was 386; in series [18], 17. In addition, the “Ratio EC50” value in series [12] is 22; in [14], 1; in series [15] it was 30; in series [19], 3. Moreover, the selectivity ratio in series [17] was above 5650. The CC50 in series [8] was above 13000 nM.

Turning to `CC(c1cc(N)nc(Nc2ccc(C#N)cc2)n1)c1c(F)cccc1F` (configuration not stated), the EC50 in series [9] turned out to be 66.6 nM; in series [2], 8.2 nM; in [3], 44.7 nM; in series [5], 0.3 nM. Moreover, the ID50 in series [1] amounted to 11100 nM; in series [11] it was 765 nM; in series [6], 109 nM; in series [7] it was 11 nM. The Ratio amounted to 147 in [10]; 10 in series [13]; 2.5 in series [20]; 1010 in [16]; 69 in series [18]. Also, the “Ratio EC50” value is listed as 149 in series [12], 27 in series [14], 222 in series [15] and above 10 in series [22]. In addition, the selectivity ratio in series [21] was above 10; in series [17], 154000. In addition, the cytotoxic concentration (CC50) in series [8] was found to be 46100 nM.

For the compound `Cc1ccnc2c1NC(=O)c1cccnc1N2C1CC1` [NEVIRAPINE], the EC50 is above 7510 nM in series [9], 6120 nM in series [2], above 7510 nM in series [3] and above 18800 nM in series [4]. The ID50 in series [1] was 35000 nM. In addition, the CC50 in series [8] is 7510 nM.

On to `Cc1c(C(C)c2c(F)cccc2F)nc(N(C)C)[nH]c1=O` (configuration not stated), for which the ID50 in series [1] turned out to be 4000 nM; in series [11], 1000 nM; in [6] it was 500 nM; in series [7], 100 nM. Also, the Ratio in series [10] stood at 5; in series [13], 5; in series [16] it was 40; in [18], 10. Also, the concentration for a half-maximal effect (EC50) in series [4] was 205 nM. Also, the half-maximal cytotoxic concentration (CC50) in series [8] is above 17000 nM.

For the compound `Cc1c(N)nc(Nc2ccc(C#N)cc2)nc1Cc1c(F)cccc1F`, the EC50 in [9] was determined as 151 nM; in series [2] it was 8.2 nM; in [3], 70.3 nM; in [5], 0.2 nM. Moreover, the ID50 in [1] was found to be 22100 nM; in series [11], 603 nM; in series [6], 90 nM; in series [7] it was 11 nM. Moreover, the Ratio in series [10] was 315; in series [13] it was 8; in series [20], 2.5; in series [16], 2010; in series [18], 55. In addition, the “Ratio EC50” value in [12] is listed as 352; in series [14], 41; in series [15] it was 756; in series [22], above 10. The selectivity ratio in [21] was above 10; in series [17], 230000. Also, in series [8], the CC50 worked out at 45900 nM.

Regarding `N#Cc1ccc(Nc2nc(N)cc(Cc3c(F)cccc3F)n2)cc1`, the concentration for a half-maximal effect (EC50) worked out at 108 nM in series [9], 14.2 nM in series [2], 71.4 nM in series [3] and 0.3 nM in series [5]. The ID50 in [1] was determined as 17300 nM; in series [11] it was 1510 nM; in [6], 169 nM; in series [7] it was 11 nM. For the same compound, the Ratio in series [10] came out at 280; in [13], 15; in series [20] it was 2.5; in series [16], 1570; in series [18], 137. Moreover, the “Ratio EC50” value in [12] is reported as 238; in [14] it was 47; in series [15] it was 361; in series [22], above 10. Moreover, the selectivity ratio was above 10 in series [21] and 149000 in series [17]. For the same compound, the CC50 in [8] is 44600 nM.

On to `Cc1c(N)nc(Nc2ccc(C#N)cc2)nc1C(C)c1c(F)cccc1F` (configuration not stated), for which the EC50 was found to be 27.4 nM in [9]; 34.7 nM in series [2]; 39.9 nM in series [3]; 0.82 nM in series [4]; 0.08 nM in series [5]. For the same compound, the ID50 in [1] stood at 1680 nM; in series [11] it was 282 nM; in series [6] it was 22 nM; in series [7], 14 nM. Moreover, the Ratio in [10] is 10; in [13], 1.6; in series [20] it was 2.5; in series [16], 120; in series [18], 20; in series [23] it was 23. In series [21], the selectivity ratio was above 10. The “Ratio EC50” value in series [22] was above 10; in series [19] it was 10. Moreover, the CC50 in [8] came out at 40500 nM.

The values are drawn from ChEMBL document CHEMBL1955737, “Diarylpyrimidine-dihydrobenzyloxopyrimidine hybrids: new, wide-spectrum anti-HIV-1 agents active at (sub)-nanomolar level” (J Med Chem, 2011).
